# Reference: ChEMBL document CHEMBL1126775, “A pharmacological, crystallographic, and quantum chemical study of new inotropic agents” (J Med Chem, 1993)
# Where “and” joins values, the source holds several entries; their conditions need not be identical. Equal values may be shown once.
# Assays:
# [1] = species on record: Cavia porcellus; assay: Effect on contractile force of spontaneously beating atria from reserpine treated guinea pigs at the concentration of 10 e-3 M (negative ionotropic effect); type: functional
# [2] = species on record: Cavia porcellus; assay: Effect on contractile force of spontaneously beating atria from reserpine treated guinea pigs at the concentration of 10 e-5 M; type: functional
# [3] = species on record: Cavia porcellus; assay: Effect on contractile force of spontaneously beating atria from reserpine treated guinea pigs at the concentration of 2 x 10 e-3 M (negative ionotropic effect); type: functional
# [4] = species on record: Cavia porcellus; assay: Effect on contractile force of spontaneously beating atria from reserpine treated guinea pigs at the concentration of 5x 10 e-4 M (negative ionotropic effect); type: functional
# [5] = species on record: Cavia porcellus; assay: Effect on contractile force of spontaneously beating atria from reserpine treated guinea pigs at the concentration of 5x 10 e-5 M (negative ionotropic effect); type: functional
# [6] = species on record: Cavia porcellus; assay: Effect on frequency rate of spontaneously beating atria from reserpine treated guinea pigs at the concentration of 10 e-3 M (negative chronotropic ionotropic effect); type: functional
# [7] = species on record: Cavia porcellus; assay: Effect on frequency rate of spontaneously beating atria from reserpine treated guinea pigs at the concentration of 10 e-4 M (negative chronotropic ionotropic effect); type: functional
# [8] = species on record: Cavia porcellus; assay: Effect on frequency rate of spontaneously beating atria from reserpine treated guinea pigs at the concentration of 2 x 10 e-3 M (negative chronotropic ionotropic effect); type: functional
# [9] = species on record: Cavia porcellus; assay: Effect on frequency rate of spontaneously beating atria from reserpine treated guinea pigs at the concentration of 5 x 10 e-4 M (negative chronotropic ionotropic effect); type: functional
# [10] = species on record: Cavia porcellus; assay: Effect on contractile force of spontaneously beating atria from reserpine treated guinea pigs at the concentration of 10 e-4 M (negative ionotropic effect); type: functional
# [11] = species on record: Cavia porcellus; assay: Effect on frequency rate of spontaneously beating atria from reserpine treated guinea pigs at the concentration of 5 x 10 e-5 M (negative chronotropic ionotropic effect)
# [12] = species on record: Cavia porcellus; assay: Effect on contractile force of spontaneously beating atria from reserpine treated guinea pigs at the concentration of 10 e-3 M; type: functional
# [13] = species on record: Cavia porcellus; assay: Effect on contractile force of spontaneously beating atria from reserpine treated guinea pigs at the concentration of 10 e-4 M; type: functional
# [14] = species on record: Cavia porcellus; assay: Effect on contractile force of spontaneously beating atria from reserpine treated guinea pigs at the concentration of 2 x 10 e-3 M; type: functional
# [15] = species on record: Cavia porcellus; assay: Effect on contractile force of spontaneously beating atria from reserpine treated guinea pigs at the concentration of 5x 10 e-4 M; type: functional
# [16] = species on record: Cavia porcellus; assay: Effect on contractile force of spontaneously beating atria from reserpine treated guinea pigs at the concentration of 5x 10 e-5 M; type: functional
# [17] = species on record: Cavia porcellus; assay: Effect on frequency rate of spontaneously beating atria from reserpine treated guinea pigs at the concentration of 10 e-3 M; type: functional
# [18] = species on record: Cavia porcellus; assay: Effect on frequency rate of spontaneously beating atria from reserpine treated guinea pigs at the concentration of 10 e-4 M; type: functional
# [19] = species on record: Cavia porcellus; assay: Effect on frequency rate of spontaneously beating atria from reserpine treated guinea pigs at the concentration of 10 e-5 M; type: functional
# [20] = species on record: Cavia porcellus; assay: Effect on frequency rate of spontaneously beating atria from reserpine treated guinea pigs at the concentration of 2 x 10 e-3 M; type: functional
# [21] = species on record: Cavia porcellus; assay: Effect on frequency rate of spontaneously beating atria from reserpine treated guinea pigs at the concentration of 5 x 10 e-4 M; type: functional
# [22] = Logarithm of the sum of contributions of each atom to the total lipophilicity of the molecule; type: physicochemical; settings: octanol/water
# [23] = species on record: Cavia porcellus; assay: Inotropic effect in electrically driven left atrium from reserpine-treated guinea pig at the concentration of 10 e-4 M; type: functional, Cardiac atrium
# How it was run: (§1)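 Atria from reserpine-pretreated guinea pigs (2 mg/kg ip, 48 and 24 h), tyramine-unresponsive only. Left atrium loaded 0.5 g, paced at 1.5 Hz with 3-ms square pulses at 10–20% above threshold. Equilibrated 90 min. Agents added cumulatively, 5 min per concentration. Isometric developed tension expressed as % increase over control.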
# [24] = species on record: Cavia porcellus; assay: Inotropic effect in electrically driven left atrium from reserpine-treated guinea pig at the concentration of 10 e-5 M; type: functional, Cardiac atrium; how it was run: as §1
# [25] = species on record: Cavia porcellus; assay: Inotropic effect in electrically driven left atrium from reserpine-treated guinea pig at the concentration of 2 x 10 e-3 M; type: functional, Cardiac atrium; how it was run: as §1
# [26] = species on record: Cavia porcellus; assay: Inotropic effect in electrically driven left atrium from reserpine-treated guinea pig at the concentration of 5 x 10 e-4 M; type: functional, Cardiac atrium; how it was run: as §1
# [27] = species on record: Cavia porcellus; assay: Inotropic effect in electrically driven left atrium from reserpine-treated guinea pig at the concentration of 5 x 10 e-5 M; type: functional, Cardiac atrium; how it was run: as §1
# [28] = species on record: Cavia porcellus; assay: Inotropic effect in electrically driven left atrium from reserpine-treated guinea pig at the concentration of 10 e-3 M; type: functional, Cardiac atrium; how it was run: as §1
# [29] = species on record: Cavia porcellus; assay: Effect on contractile force of spontaneously beating atria from reserpine treated guinea pigs at the concentration of 10 e-5 M; arrhythmias; type: functional
Compound,Increase [1] [%],Increase [2] [%],Increase [3] [%],Increase [4] [%],Increase [6] [%],Increase [7] [%],Increase [8] [%],Increase [9] [%],Increase [10] [%],Increase [11],Increase [12] [%],Increase [13] [%],Increase [14] [%],Increase [15] [%],Increase [16] [%],Increase [17] [%],Increase [18] [%],Increase [19],Increase [20] [%],Increase [21] [%],other results
O=C(O)c1cc(C(=O)c2ccccc2)c(-c2ccccc2)nc1O,-90.39,2.45,-100,-61.56,-25.3,-5.31,-35.93,-14.43,-10.02,-2.23% and -3.38%,,,,,,,,,,,Increase [5]: -1.52%
O=C1CC(c2ccccc2)Cc2nc(O)ccc21 (stereo not given),,2.28,,,,,,,,-3.42%,1.73,1.2,3.44,1.46,4.52,12.61,5.61,2.19%,14.52,8.85,
CC(=O)c1cc(C(=O)O)c(O)nc1C,,2.63,,,-1.43,-5.67,-1.39,-2.31,,-4.2% and -4.31%,11.48,5.46,10.83,9.55,5.72,,,,,,
CC1(C)CC(=O)c2cc(C(=O)O)c(O)nc2C1,-3.94,0.51,-4.46,,-2.94,,-4.76,-0.69,,,,1.66,,-0.69,2.7,,0.88,0.41% and 1.8%,,,
CC1CC(=O)c2cc(C(=O)O)c(O)nc2C1 (stereo not given),,2.55,,,,,,,,,8.37,4.57,11.38,8.53,3.78,7.38,3.58,1.5% and 2.78%,10.36,6.53,
O=C(O)c1cc2c(nc1O)CC(c1ccccc1)CC2=O (stereo not given),-23.77,1.53,,-7.59,-13.88,-1.21,-27.07,-4.58,-1.21,,,,-27.77,,2.21,,,0.58% and 1.22%,,,
CC1(C)CC(=O)c2ccc(O)nc2C1,,0,,-5.5,,,,,-3.46,,2.45,,4.71,,,1.06,1.05,0% and 1.27%,2.65,1.09,Increase [5]: -3.45%
CC(C)C(=O)c1cc(C#N)c(O)nc1C(C)C,-67.64,8.22,-86.43,-34.43,,,,,,,,1.42,,,11.62,22.83,9.64,2.33% and 5.14%,16.27,18.85,
O=C1CCCc2nc(O)ccc21,,0.48,,,,,,,,,25.64,14.7,26.56,23.87,7.65,15.52,6.26,0%,18.17,12.44,
CC(C)(C)C(=O)c1cc(C#N)c(O)nc1C(C)(C)C,-81.39,7.34,-89.11,-66.56,-14.41,-0.44,-15.71,-6.73,-16.07,,,,,,11.34,,,2.98% and 0.28%,,,
CC(=O)c1ccc(O)nc1C,,5.35,,,,,,,,,10.27,10.35,10.35,9.72,5.84,10.85,4.7,1.79% and 4.14%,14.19,10.85,
N#Cc1cc2c(nc1O)CCCC2=O,,2.59,,,-0.57,-6.06,-0.79,-3.85,,-3.08%,23.3,16.12,13.01,25.67,7.87,,,3.02%,,,
Nc1cc(-c2ccncc2)c[nH]c1=O [INAMRINONE],,7.08,,,,,,,,,28.81,17.92,25.3,23.92,11.52,30.69,15.68,4.62% and 8.85%,26.3,24.11,logP [22]: 2.66; Increase [23]: 17.52%; Increase [24]: 4.5%; Increase [25]: 34.6%; Increase [26]: 22.3%; Increase [27]: 6.49%; Increase [28]: 27%
Cc1[nH]c(=O)c(C#N)cc1-c1ccncc1 [MILRINONE],,18.25,,,,,,,,,33.09,38.76,29.31,46.52,31.32,39.2,35.26,16.41% and 28.1%,31.79,43.96,logP [22]: 2.89; Increase [23]: 34.61%; Increase [24]: 13.25%; Increase [25]: 37.95%; Increase [26]: 44.72%; Increase [27]: 22.83%; Increase [28]: 41.96%
CC(C)C(=O)c1ccc(O)nc1C(C)C,-26.37,5.34,-44.47,-9.42,,-0.99,,,,-3.28% and -5.14%,,16.38,,,11.69,26.33,,,32.13,20.8,
CC(C)C(=O)c1cc(C(=O)O)c(O)nc1C(C)C,,3.46,-99.99,-49.63,,,,,-8.88,,-82.26,,,,3.21,16.19,6.01,0.58% and 0.75%,11.35,23.17,
O=C(O)c1cc2c(nc1O)CCCC2=O,,,,,,,,,,,,,,,,,,,,,Increase [29]: arrhythmias
N#Cc1cc(C(=O)c2ccccc2)c(-c2ccccc2)nc1O,-35.54,1.22,-39.43,-32.19,-8.29,-3.36,-9.96,-6.26,-22.26,-3.01%,,,,,,,,0.5%,,,Increase [5]: -6.67%
